For 16 compounds, IC50 and solubility results are on record in ChEMBL document CHEMBL1135972 (J Med Chem, 2002).

SMILES strings stand for the structures. pIC50: −log10 of the molar value. Values after ≈ are worked out from the molar mass of the structure shown.

A word on the pIC50: it is the negative decadic logarithm of the IC50, by convention in mol/L. What is called solubility is the concentration that dissolves in the medium under given conditions. The low end stands for little dissolved substance, the high end for much dissolved substance.

Data set [1] relates to WIL2. Nature of the data set: Growth inhibitory activity against human lymphoblastoid W1L2 cell line. The format is functional, cell-based. In a few lines: (§1)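 IC50 read by cell counting. For the folate-rescue arm, W1L2 medium carried 10 μM thymidine plus 50 μM hypoxanthine. Values are mean ± SD or individual results.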
Data set [2] concerns WIL2. Nature of the data set: Growth inhibitory activity against human lymphoblastoid W1L2 cell line in presence of 10 uM thymidine/50 uM hypoxanthine. The format is functional, cell-based. In a few lines: as §1
Data set [3] can be described thus: Growth inhibitory activity against human lymphoblastoid W1L2:R865 cell line. The format is functional, cell-based. In a few lines:
as §1

A short description of data set [4]: Solubility at pH 7.4 was determined. The format is physicochemical. Conditions: buffer. In a few lines:
(§2)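 About 2 mg solid shaken 18 h at 25 °C in the dark, then settled 30 min. pH rechecked (±0.2, readjusted, then 60 min re-equilibration). Centrifuged 1000g 15 min, 0.2 μm filtered, diluted 1:1 with MeCN. Assayed by RP18 HPLC, UV 295 nm, against a 3-point standard curve.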

A short description of data set [5]: Solubility at pH 6.0 was determined. The conditions noted are these: buffer. The format is physicochemical. An outline of the steps:
as §2

Data set [6] can be described thus: Solubility at pH 7.4. The format is physicochemical. Conditions: buffer. An outline of the steps: as §2
The nature of data set [7]: Solubility at pH 6.0. The format is physicochemical. Conditions: buffer. In a few lines: as §2
A further data set has as its system Proteasome. In words: Chymotryptic inhibitory activity against 26S proteasome. The format is functional, subcellular.

Consider `C#CCN(Cc1cc2c(=O)n(C)c(CN(CC)CC)nc2cc1Cl)c1ccc(C(=O)NCc2cccnc2)cc1`, for which the pIC50 in the data set with WIL2 [1] was 9.15; with WIL2 [2], 9.14; in data set [3], below 4.30.

Take `C#CCN(Cc1cc2c(=O)n(C)c(CN3CCN(CC)CC3)nc2cc1Cl)c1ccc(C(=O)NCc2cccnc2)cc1`: the solubility in data set [4] amounted to 286 µM (≈ 171 µg/mL); in data set [5], 1760 µM (≈ 1060 µg/mL). Further, the pIC50 with WIL2 [1] was 9.11; in the data set on WIL2 [2], 9.11; in data set [3], 4.66.

As for `C#CCN(Cc1cc2c(=O)n(C)c(CN3CCN(c4ccccc4)CC3)nc2cc1Cl)c1ccc(C(=O)NCc2cccnc2)cc1`, the solubility in data set [4] worked out at 5 µM (≈ 3.23 µg/mL); in data set [5] it was 23 µM (≈ 14.9 µg/mL). The pIC50 with WIL2 [1] is 8.14; in the data set with WIL2 [2], 8.27; in data set [3], 6.03.

Consider `C#CCN(Cc1cc2c(=O)n(CC(=O)N(CC)CC)c(CN3CCCCC3)nc2cc1Cl)c1ccc(C(=O)NCc2cccnc2)cc1`, for which the solubility in data set [4] and in data set [5] was 2 µM (≈ 1.34 µg/mL) each time. The pIC50 was 8.03 in the data set on WIL2 [1], 8.08 in the data set with WIL2 [2] and 4.72 in data set [3].

Take `C#CCN(Cc1cc2c(=O)n(C)c(CN3CCN(CCO)CC3)nc2cc1Cl)c1ccc(C(=O)NCc2cccnc2)cc1`: the solubility in data set [4] stood at 75 µM (≈ 46.1 µg/mL); in data set [5], 992 µM (≈ 609 µg/mL). Besides, the pIC50 is 8.15 with WIL2 [1], 8.15 in the data set on WIL2 [2] and 4.66 in data set [3].

Turning to `C#CCN(Cc1cc2c(O)nc(C)nc2cc1Br)c1ccc(C(=O)NCc2cccnc2)cc1`, the values for the pIC50 (with WIL2 [1]; in the data set on WIL2 [2]; in data set [3]) were 8.55, 8.66 and 6.21, respectively. Moreover, the solubility in data set [6] was 2.3 µM (≈ 1.19 µg/mL); in data set [7], below 1 µM.

For the compound `C#CCN(Cc1cc2c(=O)n(C)c(CN3CCN(C)CC3)nc2cc1Cl)c1ccc(C(=O)NCc2cccnc2)cc1`, the pIC50 in the data set with Proteasome was 5.52; in the data set with WIL2 [1], 9.31; in the data set on WIL2 [2] it was 9.49; in data set [3] it was 4.89. Also, the solubility in data set [4] is 146 µM (≈ 85.3 µg/mL); in data set [5], 636 µM (≈ 372 µg/mL).

Turning to `C#CCN(Cc1cc2c(=O)n(C)c(CN3CCCC3)nc2cc1Cl)c1ccc(C(=O)NCc2cccnc2)cc1`, the pIC50 was 9.15 in the data set on WIL2 [1], 9.12 with WIL2 [2] and 4.62 in data set [3].

For the compound `C#CCN(Cc1cc2c(=O)n(C)c(CN3CCCCC3)nc2cc1Cl)c1ccc(C(=O)NCCCn2cncn2)cc1`, the solubility in data set [4] amounted to 6 µM (≈ 3.52 µg/mL); in data set [5], 80 µM (≈ 47 µg/mL). For the same compound, the pIC50 was 6.08 with WIL2 [1], 6.10 in the data set with WIL2 [2] and 4.70 in data set [3].

For the compound `C#CCN(Cc1cc2c(=O)n(CC(=O)N3CCCCC3)c(CN3CCCCC3)nc2cc1Cl)c1ccc(C(=O)NCc2cccnc2)cc1`, the pIC50 in the data set with WIL2 [1] was 8.08; in the data set with WIL2 [2], 8.13; in data set [3], below 4.30.

Regarding `C#CCN(Cc1cc2c(=O)n(CC(=O)OC)c(CN3CCCCC3)nc2cc1Cl)c1ccc(C(=O)NCc2cccnc2)cc1`, the results for the pIC50 (in the data set with WIL2 [1]; in the data set on WIL2 [2]; in data set [3]) were 7.96, 8.02 and 4.64, respectively.

For the compound `C#CCN(Cc1cc2c(=O)n(C)c(CN3CCCCC3)nc2cc1Cl)c1ccc(C(=O)NCc2cccnc2)cc1`, the results for the pIC50 (in the data set on WIL2 [1]; in the data set with WIL2 [2]; in data set [3]) were 9.10, 9.11 and 4.85, respectively.

In the case of `C#CCN(Cc1cc2c(=O)n(C)c(CN3CCC[C@H]3C(=O)OC)nc2cc1Cl)c1ccc(C(=O)NCc2cccnc2)cc1`, the results for the pIC50 (in the data set on WIL2 [1]; in the data set on WIL2 [2]; in data set [3]) were 7.74, 7.85 and 4.62, respectively.

`C#CCN(Cc1cc2c(=O)n(C)c(CN3CCOCC3)nc2cc1Cl)c1ccc(C(=O)NCc2cccnc2)cc1`: the results for the solubility in data set [4] and in data set [5] were 2 µM (≈ 1.14 µg/mL) and 3 µM (≈ 1.71 µg/mL), respectively. Further, the pIC50 in the data set on WIL2 [1] was 8.70; in the data set with WIL2 [2], 8.70; in data set [3], 4.72.

Take `C#CCN(Cc1cc2c(=O)n(C)c(CN3CCN(C)CC3)nc2cc1Cl)c1ccc(C(=O)NCCCn2ccnc2)cc1`: the solubility in data set [4] amounted to 96 µM (≈ 57.7 µg/mL); in data set [5], 934 µM (≈ 561 µg/mL). For the same compound, the values for the pIC50 (in the data set on WIL2 [1]; in the data set with WIL2 [2]; in data set [3]) were 8.68, 8.64 and 4.74, respectively.

Consider `C#CCN(Cc1cc2c(=O)n(C)c(CN3CCC(O)CC3)nc2cc1Cl)c1ccc(C(=O)NCc2cccnc2)cc1`, for which the solubility in data set [4] turned out to be 0.5 µM (≈ 0.293 µg/mL); in data set [5], 2 µM (≈ 1.17 µg/mL). Further, the pIC50 in the data set with WIL2 [1] was 9.14; in the data set on WIL2 [2] it was 9.15; in data set [3] it was 4.74.
